Screens as filed in PubChem BioAssay.
Statin myotox sup: suppression of simvastatin myotoxicity; 0.78% of 330,000 active; C2C12 myotubes + simvastatin, ATP luminescence, 48 h; scaled: DMSO 0, geranylgeraniol control 100; rescue of ATP level, % at 7.49 µM; AID 602340;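 active means mean ATP rescue above about 67%, or every replicate alone reaching that limit, limit read from the data, passing the limit was not always enough; inconclusive means no clear call, values can overlap the other calls; inactive means mean under the limit and some replicate under it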;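 further: myotubes were challenged with 10 µM simvastatin during compound exposure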
Mot1-301 SUMO: blocks SUMOylation pathway, rescuing yeast Mot1-301 growth; 1% of 320,000 active; S. cerevisiae Mot1-301 growth rescue, ATP luminescence, 38.5C; percent above DMSO median, 100 means doubled; growth rescue, % at 18.8 µM;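 active means every valid replicate shows activation above 250% relative to neutral control wells; inactive means the rest, any valid replicate at or below 250%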;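 further: OY570 slx delta 5 strain wells were the positive control but not used for scaling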
Cneo AK release: Cryptococcus neoformans lysis via adenylate kinase release; C. neoformans lysis, adenylate kinase release luminescence, 4 h; normalised: neutral wells 0, clomiphene wells 100; AID 651654; 0.2% of 360,000 active; lysis activity, % at 15 µM;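 active means mean lysis activity across replicates of at least 80%, whatever share of replicates individually reach that level; inactive means mean lysis activity below 80%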
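Assay system: C. neoformans cells. Amount: yeast cell density of 5 × 10^6 cells/mL. Technique: AK luminescence. Buffer or medium: YPD. Times: static 4 h at 37 °C with compound, 1 h detection. Dosing: single-point compound dose. Read-out: lysis from increased AK signal.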
* marks the source's active call; other numbers are inactive results; u = inconclusive; x = no result shown. An excerpt weighted towards active compounds, which were near 1.5% of everything screened.

SMILES	Statin myotox sup	Mot1-301 SUMO	Cneo AK release
CN1c2ccc(Br)cc2[C@H]2[C@H](CCN2S(=O)(=O)c2ccccc2F)[C@H]1CO	45	x	-16
CC1Cc2ccccc2N1C(=O)CSc1nnc(Cc2ccccc2)n1CCc1ccccc1 (centres undefined)	113*	x	4
Cc1ccc(C)c(OCC(O)CN2CCC(C)CC2)c1C (centres undefined)	111*	7	-2
CCOC(=O)N1CCC(NC(=O)c2cc(C)c3c(C)nn(-c4ccccc4)c3n2)CC1	118*	-19	-1
COCC(=O)Nc1ccc2c(c1)C(=O)N(C)[C@H]1CC[C@@H](CC(=O)NCc3cccc(F)c3)O[C@@H]1CO2	-11	x	1
COc1ccc2c(Cl)c(-c3nnc(SCC(=O)c4ccccc4)n3C)sc2c1	116*	-7	-3
CN1[C@H](C(=O)NCc2ccccn2)[C@@H](CO)[C@@H]2Cn3c(ccc(-c4cccc(F)c4)c3=O)[C@@H]21	-28	x	-13
O=C(OCC(=O)N1CCOCC1)c1ccccc1SCC(=O)N1CCCC1	118*	-5	4
CCCNC(=O)c1c(N)n(-c2cccc(OC)c2)c2nc3ccccc3nc12	106*	55	2
C[C@@H]1CN([C@H](C)CO)C(=O)c2cc(NS(=O)(=O)c3ccc(Cl)cc3)ccc2O[C@@H]1CN(C)S(=O)(=O)c1ccc(F)cc1	4	x	4
CCCC#Cc1cnc2c(c1)C(=O)N([C@H](C)CO)C[C@H](C)[C@@H](CN(C)Cc1ccncc1)O2	15	x	-1
COc1cc(OC)cc(C(=O)Nc2ccccc2C(=O)N2CCCC2)c1	115*	-8	0
CC(C)c1cc(C(=O)Nc2ccc3c(c2)OCO3)no1	83*	37	-6
COCC#Cc1ccc2c(c1)O[C@@H](CN(C)S(=O)(=O)c1ccc(C)cc1)[C@H](C)CN([C@H](C)CO)S2(=O)=O	-109	x	-7
CNC[C@@H]1Oc2ccc(NC(=O)Nc3ccc(OC)cc3)cc2CC(=O)N([C@@H](C)CO)C[C@H]1C	-19	x	8
CCC(=O)Nc1ccc2c(c1)C(=O)N(C)[C@H]1CC[C@H](CC(=O)NCc3ccccc3Cl)O[C@@H]1CO2	14	x	2
Cc1ccc(-c2noc(CCC(=O)NCCN3CCN(Cc4ccccc4)CC3)n2)cc1	-7	12	2
O=C(Nc1ccc(Cl)c(Cl)c1)N[C@H]1CC[C@H](CCn2cc(C3CC3)nn2)O[C@H]1CO	4	x	-4
C[C@H]1CN([C@@H](C)CO)C(=O)c2cc(C#CCC3CCCC3)cnc2O[C@@H]1CN(C)S(=O)(=O)c1cccs1	-7	x	0
O=C(O)c1ccc2c(c1)C(=O)N(CCC1=CCCCC1)C2=O	-9	4	3
O=C(Nc1ccc(-c2ccccc2)cc1)[C@H]1[C@H](CO)[C@H]2Cn3c(cccc3=O)[C@@H]1N2Cc1cccnc1	10	x	-16
O=C(N/N=C/C(Br)=C/c1ccccc1)c1ccncc1	x	100	x
O=C(C[C@H]1CC[C@@H](NC(=O)Nc2ccc(C(F)(F)F)cc2)[C@@H](CO)O1)NCCN1CCCC1	-16	x	0
c1ccc(C[C@H]2CNCCN2CCCCC2CCCCC2)cc1	-7	-34	1
COc1cc2c(cc1OC)-c1cc(Nc3ccc(N(C)C)cc3)nc(=O)n1CC2	x	-16	x
SMILES	Statin myotox sup	Mot1-301 SUMO	Cneo AK release
C[C@@H]1CN([C@H](C)CO)C(=O)Cc2cc(NS(=O)(=O)c3ccc(Cl)cc3)ccc2O[C@@H]1CN(C)Cc1ccc(C(F)(F)F)cc1	u	x	-4
Cc1csc(SCC(=O)Nc2nc(-c3ccccc3)cs2)n1	-6	104	0
COc1ccc(C#Cc2cnc3c(c2)C(=O)N([C@H](C)CO)C[C@@H](C)[C@H](CN(C)C(C)=O)O3)cc1	37	x	-1
C/C(=N\OC(=O)NC(C)C)c1sc(-c2ccccc2)nc1C	x	7	6
CO[C@@H]1CN(C)C(=O)c2cc(NC(=O)c3ccccc3)ccc2OC[C@@H](C)N(C)C[C@@H]1C	1	x	5
COc1cc(NC(=O)Cc2cccs2)ccc1-n1cnnn1	94*	-15	x
C[C@@H]1CN([C@H](C)CO)C(=O)Cc2cc(NC(=O)C3CC3)ccc2O[C@H]1CN(C)Cc1ccc(Oc2ccccc2)cc1	32	x	0
CCC(=O)Nc1ccc2c(c1)OC[C@@H](C)N(Cc1cccnc1)C[C@H](C)[C@@H](OC)CN(C)C2=O	-16	x	0
O=C(Nc1ccc2oc(-c3ccncc3)nc2c1)c1ccccc1	8	3	-4
COc1ccc(CNc2ncnc3cc(OC)c(OC)cc23)cc1	111*	19	0
CO[C@@H]1CN(C)C(=O)c2ccc(NC(=O)C3CCOCC3)cc2OC[C@@H](C)N(C(=O)C2CCOCC2)C[C@H]1C	5	x	-2
CCOc1ccc(-c2noc(CCC(=O)NC)n2)cc1OCC	95*	-11	-2
C[C@@H]1CCCCO[C@@H](CN(C)C(=O)Nc2cccc3ccccc23)[C@H](C)CN([C@@H](C)CO)C(=O)c2cc(NS(=O)(=O)c3ccc(Cl)cc3)ccc2O1	137*	x	-2
CCCNC(=O)C[C@H]1CC[C@@H]2[C@@H](COc3ccc(NC(=O)c4cccc(OC)c4)cc3C(=O)N2C)O1	17	x	2
CCOc1ncccc1C(=O)OCC(=O)Nc1cccc(S(N)(=O)=O)c1	5	-17	12
O=C(C[C@H]1CC[C@H]2[C@@H](COC[C@@H](O)CN2S(=O)(=O)c2ccc(Oc3ccccc3)cc2)O1)Nc1ccccc1	10	x	13
Cc1cccn2c(=O)c(C=O)c(N3CCCCCC3)nc12	101*	-28	-2
Cn1c(SCc2cccc(Br)c2)nnc1-c1ccccn1	10	21	0
C[C@@H]1CN([C@H](C)CO)C(=O)c2cccc(NC(=O)Nc3ccc(F)cc3)c2O[C@H]1CN(C)Cc1ccccc1	72*	x	-7
CC(C)NC(=O)Nc1ccc2c(c1)C(=O)N([C@@H](C)CO)C[C@H](C)[C@H](CN(C)Cc1ccccc1)O2	77*	x	-5
COc1ccc(S(=O)(=O)N(C)C[C@H]2OCCCC[C@@H](C)Oc3ccc(NS(=O)(=O)c4ccccc4)cc3C(=O)N([C@@H](C)CO)C[C@H]2C)cc1	x	x	-2
COc1ccc(S(=O)(=O)Nc2ccc3c(c2)C(=O)N([C@@H](C)CO)C[C@@H](C)[C@@H](CN(C)C(=O)CCCN(C)C)OCCCC[C@H](C)O3)cc1	11	x	1
O=C1/C(=C/c2ccncc2)CCC/C1=C\c1ccncc1	250*	x	-9
CCCCNC(=O)c1cc2c(=O)n3cccc(C)c3nc2s1	2	163	2
C[C@H](O)C#Cc1ccc2c(c1)O[C@@H](CN(C)CC1CCCC1)[C@H](C)CN([C@H](C)CO)S2(=O)=O	-152	x	2
